Legend:
Format in all cases: functional
MCF7 [1] = test: Cytotoxicity against human MCF7 cells after 48 hrs by SRB assay in presence of 0.04 uM (E)-5-(benzo[d]thiazol-2-yl)-3-ethyl-2-(2-(methyl(phenyl)amino)vinyl)-1-phenyl-1H-benzo[d]imidazol-3-ium iodide; details: MCF7, 48 h
How it was run: (§1)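 Breast cancer cells were grown in RPMI 1640 with 10% FBS and 2 mM L-glutamine at 37 °C, 5% CO2, seeded at 5000–10,000/well and allowed 24 h before dosing. Compounds were given as seven serially diluted concentrations for 48 h, with any partner drug held constant, at ≤0.1% final DMSO. Cells were TCA-fixed, SRB-stained and read at 515–564 nm. GI50 came from a variable-slope sigmoidal fit of growth relative to time-zero and untreated wells; values are means of triplicates from ≥3 experiments.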

MCF7 [2] = test: Cytotoxicity against human MCF7 cells after 48 hrs by SRB assay in presence of 0.4 uM 1-(1-(4-(7-phenyl-1H-imidazo[4,5-g]quinoxalin-6-yl)benzyl)piperidin-4-yl)-1H-benzo[d]imidazol-2(3H)-one; how it was run: as §1
MCF7 [3] = test: Cytotoxicity against human MCF7 cells after 48 hrs by SRB assay in presence of 3.5 uM 4-(2-chloro-10H-phenoxazin-10-yl)-N,N-diethylbutan-1-amine hydrochloride; details: MCF7, 48 h; how it was run: as §1
MCF7 [4] = test: Cytotoxicity against human MCF7 cells after 48 hrs by SRB assay in presence of 0.5 uM 2-morpholino-8-phenyl-4H-chromen-4-one; details: MCF7, 48 h; how it was run: as §1
[5] = Cytotoxicity against human 184B5 cells after 48 hrs by SRB assay; details: 184B5, 48 h
How it was run: (§2)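 184B5 immortalized breast epithelial cells were grown in mammary epithelial basal medium with MEGM supplements at 37 °C, 5% CO2. Cells (5000–10,000/well) were preincubated 24 h, then exposed to seven concentrations for 48 h, with the listed partner drug fixed at its stated level. Cells were TCA-fixed, SRB-stained and read at 515–564 nm. Final DMSO was ≤0.1%.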

[6] = Cytotoxicity against human 184B5 cells after 48 hrs by SRB assay in presence of 0.04 uM (E)-5-(benzo[d]thiazol-2-yl)-3-ethyl-2-(2-(methyl(phenyl)amino)vinyl)-1-phenyl-1H-benzo[d]imidazol-3-ium iodide; details: 184B5, 48 h; how it was run: as §2
[7] = Cytotoxicity against human 184B5 cells after 48 hrs by SRB assay in presence of 0.4 uM 1-(1-(4-(7-phenyl-1H-imidazo[4,5-g]quinoxalin-6-yl)benzyl)piperidin-4-yl)-1H-benzo[d]imidazol-2(3H)-one; how it was run: as §2
[8] = Cytotoxicity against human 184B5 cells after 48 hrs by SRB assay in presence of 3.5 uM 4-(2-chloro-10H-phenoxazin-10-yl)-N,N-diethylbutan-1-amine hydrochloride; details: 184B5, 48 h; how it was run: as §2
[9] = Cytotoxicity against human 184B5 cells after 48 hrs by SRB assay in presence of 0.5 uM 2-morpholino-8-phenyl-4H-chromen-4-one; details: 184B5, 48 h; how it was run: as §2
MDA-MB-468 [10] = test: Cytotoxicity against human MDA-MB-468 cells after 48 hrs by SRB assay; details: MDA-MB-468, 48 h; how it was run: as §1
MDA-MB-468 [11] = test: Cytotoxicity against human MDA-MB-468 cells after 48 hrs by SRB assay in presence of 0.04 uM (E)-5-(benzo[d]thiazol-2-yl)-3-ethyl-2-(2-(methyl(phenyl)amino)vinyl)-1-phenyl-1H-benzo[d]imidazol-3-ium iodide; details: MDA-MB-468, 48 h; how it was run: as §1
MDA-MB-468 [12] = test: Cytotoxicity against human MDA-MB-468 cells after 48 hrs by SRB assay in presence of 0.4 uM 1-(1-(4-(7-phenyl-1H-imidazo[4,5-g]quinoxalin-6-yl)benzyl)piperidin-4-yl)-1H-benzo[d]imidazol-2(3H)-one; how it was run: as §1
MDA-MB-468 [13] = test: Cytotoxicity against human MDA-MB-468 cells after 48 hrs by SRB assay in presence of 3.5 uM 4-(2-chloro-10H-phenoxazin-10-yl)-N,N-diethylbutan-1-amine hydrochloride; details: MDA-MB-468, 48 h; how it was run: as §1
MDA-MB-468 [14] = test: Cytotoxicity against human MDA-MB-468 cells after 48 hrs by SRB assay in presence of 0.5 uM 2-morpholino-8-phenyl-4H-chromen-4-one; details: MDA-MB-468, 48 h; how it was run: as §1
MDA-MB-231 [15] = test: Cytotoxicity against human MDA-MB-231 cells after 48 hrs by SRB assay; details: MDA-MB-231, 48 h; how it was run: as §1
MDA-MB-231 [16] = test: Cytotoxicity against human MDA-MB-231 cells after 48 hrs by SRB assay in presence of 0.04 uM (E)-5-(benzo[d]thiazol-2-yl)-3-ethyl-2-(2-(methyl(phenyl)amino)vinyl)-1-phenyl-1H-benzo[d]imidazol-3-ium iodide; details: MDA-MB-231, 48 h; how it was run: as §1
MDA-MB-231 [17] = test: Cytotoxicity against human MDA-MB-231 cells after 48 hrs by SRB assay in presence of 0.4 uM 1-(1-(4-(7-phenyl-1H-imidazo[4,5-g]quinoxalin-6-yl)benzyl)piperidin-4-yl)-1H-benzo[d]imidazol-2(3H)-one; how it was run: as §1
MDA-MB-231 [18] = test: Cytotoxicity against human MDA-MB-231 cells after 48 hrs by SRB assay in presence of 3.5 uM 4-(2-chloro-10H-phenoxazin-10-yl)-N,N-diethylbutan-1-amine hydrochloride; details: MDA-MB-231, 48 h; how it was run: as §1
MDA-MB-231 [19] = test: Cytotoxicity against human MDA-MB-231 cells after 48 hrs by SRB assay in presence of 0.5 uM 2-morpholino-8-phenyl-4H-chromen-4-one; details: MDA-MB-231, 48 h; how it was run: as §1
MCF7 [20] = test: Cytotoxicity against human MCF7 cells after 48 hrs by SRB assay; details: MCF7, 48 h; how it was run: as §1

SMILES: CCCCNc1ccnc2cc(Cl)ccc12
- GI50 (MCF7 [1]): 10.2 µM
- GI50 (MCF7 [2]): 5.6 µM
- GI50 (MCF7 [3]): 11.4 µM
- GI50 (MCF7 [4]): 9.55 µM
- GI50 [5]: 18.4 µM
- GI50 [6]: > 20 µM
- GI50 [7]: 16.6 µM
- GI50 [8]: 19.4 µM
- GI50 [9]: > 20 µM
- GI50 (MDA-MB-468 [10]): 6.02 µM
- GI50 (MDA-MB-468 [11]): 3.95 µM
- GI50 (MDA-MB-468 [12]): 7.09 µM
- GI50 (MDA-MB-468 [13]): 4.3 µM
- GI50 (MDA-MB-468 [14]): 7.42 µM
- GI50 (MDA-MB-231 [15]): 15.9 µM
- GI50 (MDA-MB-231 [16]): 12.3 µM
- GI50 (MDA-MB-231 [17]): 8.8 µM
- GI50 (MDA-MB-231 [18]): 6.5 µM
- GI50 (MDA-MB-231 [19]): 11.3 µM
- GI50 (MCF7 [20]): 8.45 µM

SMILES: CN(C)CCNc1ccnc2cc(F)ccc12
- GI50 (MCF7 [1]): 2.56 µM
- GI50 (MCF7 [2]): 1.73 µM
- GI50 (MCF7 [3]): 3.26 µM
- GI50 (MCF7 [4]): 2.64 µM
- GI50 [5]: 40.4 µM
- GI50 [6]: > 20 µM
- GI50 [7]: > 20 µM
- GI50 [8]: > 20 µM
- GI50 [9]: > 20 µM
- GI50 (MDA-MB-468 [10]): 8.73 µM
- GI50 (MDA-MB-468 [11]): 4.87 µM
- GI50 (MDA-MB-468 [12]): 4.95 µM
- GI50 (MDA-MB-468 [13]): 4.61 µM
- GI50 (MDA-MB-468 [14]): 7.62 µM
- GI50 (MDA-MB-231 [15]): 7.08 µM
- GI50 (MDA-MB-231 [16]): 2.5 µM
- GI50 (MDA-MB-231 [17]): 1.94 µM
- GI50 (MDA-MB-231 [18]): 2 µM
- GI50 (MDA-MB-231 [19]): 9.45 µM
- GI50 (MCF7 [20]): 3.42 µM

SMILES: COc1ccc2c(NCCN(C)C)ccnc2c1
- GI50 (MCF7 [1]): 3.54 µM
- GI50 (MCF7 [2]): 1.82 µM
- GI50 (MCF7 [3]): 3.66 µM
- GI50 (MCF7 [4]): 2.65 µM
- GI50 [5]: 44.6 µM
- GI50 [6]: > 20 µM
- GI50 [7]: > 20 µM
- GI50 [8]: > 20 µM
- GI50 [9]: > 20 µM
- GI50 (MDA-MB-468 [10]): 4.8 µM
- GI50 (MDA-MB-468 [11]): 5.85 µM
- GI50 (MDA-MB-468 [12]): 5.91 µM
- GI50 (MDA-MB-468 [13]): 5.66 µM
- GI50 (MDA-MB-468 [14]): 7.62 µM
- GI50 (MDA-MB-231 [16]): 4.49 µM
- GI50 (MDA-MB-231 [17]): 0.74 µM
- GI50 (MDA-MB-231 [18]): 1.24 µM
- GI50 (MDA-MB-231 [19]): 9.45 µM
- GI50 (MCF7 [20]): 3.89 µM

SMILES: CCCCNc1ccnc2cc(F)ccc12
- GI50 (MCF7 [1]): 5.78 µM
- GI50 (MCF7 [2]): 1.63 µM
- GI50 (MCF7 [3]): 3.7 µM
- GI50 (MCF7 [4]): 3.17 µM
- GI50 [5]: 18.7 µM
- GI50 [6]: 12.4 µM
- GI50 [7]: 14.9 µM
- GI50 [8]: 8.19 µM
- GI50 [9]: 12.5 µM
- GI50 (MDA-MB-468 [10]): 1.41 µM
- GI50 (MDA-MB-468 [11]): 2.69 µM
- GI50 (MDA-MB-468 [12]): 2.09 µM
- GI50 (MDA-MB-468 [13]): 1.44 µM
- GI50 (MDA-MB-468 [14]): 3.5 µM
- GI50 (MDA-MB-231 [15]): 6.32 µM
- GI50 (MDA-MB-231 [16]): 7.25 µM
- GI50 (MDA-MB-231 [17]): 5.63 µM
- GI50 (MDA-MB-231 [18]): 3.74 µM
- GI50 (MDA-MB-231 [19]): 12.3 µM
- GI50 (MCF7 [20]): 1.98 µM

SMILES: CN(C)CCNc1ccnc2cc(Cl)ccc12
- GI50 (MCF7 [1]): 4.96 µM
- GI50 (MCF7 [2]): 3.32 µM
- GI50 (MCF7 [3]): 7.37 µM
- GI50 (MCF7 [4]): 7.54 µM
- GI50 [5]: 44.5 µM
- GI50 [6]: > 20 µM
- GI50 [7]: > 20 µM
- GI50 [8]: > 20 µM
- GI50 [9]: > 20 µM
- GI50 (MDA-MB-468 [10]): 13.3 µM
- GI50 (MDA-MB-468 [11]): 3.43 µM
- GI50 (MDA-MB-468 [12]): 6.5 µM
- GI50 (MDA-MB-468 [13]): 3.24 µM
- GI50 (MDA-MB-468 [14]): 19.3 µM
- GI50 (MDA-MB-231 [15]): 8.59 µM
- GI50 (MDA-MB-231 [16]): 5.66 µM
- GI50 (MDA-MB-231 [17]): 2.87 µM
- GI50 (MDA-MB-231 [18]): 0.74 µM
- GI50 (MDA-MB-231 [19]): 9.88 µM
- GI50 (MCF7 [20]): 15.4 µM

SMILES: CCN(CC)CCCC(C)Nc1ccnc2cc(Cl)ccc12 (stereo unspecified) [CHLOROQUINE PHOSPHATE]
- GI50 (MCF7 [1]): 7.54 µM
- GI50 (MCF7 [2]): 5.51 µM
- GI50 (MCF7 [3]): 11.8 µM
- GI50 (MCF7 [4]): 7.71 µM
- GI50 [5]: 76.1 µM
- GI50 [6]: > 20 µM
- GI50 [7]: > 20 µM
- GI50 [8]: > 20 µM
- GI50 [9]: > 20 µM
- GI50 (MDA-MB-468 [11]): 6.53 µM
- GI50 (MDA-MB-468 [12]): 6.83 µM
- GI50 (MDA-MB-468 [13]): 2.81 µM
- GI50 (MDA-MB-468 [14]): 9.14 µM
- GI50 (MDA-MB-231 [16]): 8.33 µM
- GI50 (MDA-MB-231 [17]): 12.6 µM
- GI50 (MDA-MB-231 [18]): 6.08 µM
- GI50 (MDA-MB-231 [19]): 18.8 µM

Source: ChEMBL document CHEMBL1154732, “A 4-aminoquinoline derivative that markedly sensitizes tumor cell killing by Akt inhibitors with a minimum cytotoxicity to non-cancer cells” (2010)
